From ChEMBL document CHEMBL4190282, “The Conjugated Double Bond of Coniferyl Aldehyde Is Essential for Heat Shock Factor 1 Mediated Cytotoprotection” (J Nat Prod, 2017)
The source made the active and inactive calls. The calls are words filed in the database; no cut-off is given here.

Experiments:
[1] = molecular target: T1, Heat shock factor protein 1 (Homo sapiens) (UniProt Q00613); test: Activation of HSF1 in human NCI-H460 cells expressing pGL4-hsp70 construct assessed as upregulation of hsp70 promoter activity at 10 to 30 uM after 12 hrs by luciferase reporter gene assay; assay type: cell-based
T1 sequence (whole entry): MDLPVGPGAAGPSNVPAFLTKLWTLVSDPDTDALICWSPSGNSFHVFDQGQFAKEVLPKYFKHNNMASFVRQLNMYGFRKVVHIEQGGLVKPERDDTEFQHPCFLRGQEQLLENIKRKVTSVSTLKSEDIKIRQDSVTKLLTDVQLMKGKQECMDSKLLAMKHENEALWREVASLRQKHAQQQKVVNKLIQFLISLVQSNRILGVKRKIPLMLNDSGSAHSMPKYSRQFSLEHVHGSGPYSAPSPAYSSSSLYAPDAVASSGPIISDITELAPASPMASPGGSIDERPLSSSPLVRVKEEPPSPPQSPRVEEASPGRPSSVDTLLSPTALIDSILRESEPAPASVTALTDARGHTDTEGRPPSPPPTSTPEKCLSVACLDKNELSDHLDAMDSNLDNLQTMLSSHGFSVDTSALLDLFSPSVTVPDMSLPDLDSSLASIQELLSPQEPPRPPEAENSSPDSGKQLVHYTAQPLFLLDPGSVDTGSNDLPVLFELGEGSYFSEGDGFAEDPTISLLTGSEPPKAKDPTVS
Outline: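 NCI-H460 cells stably carrying hsp25 or hsp70 promoter–luciferase reporters, seeded, treated after 24 h at 10 or 30 μM and harvested 12 h later. Lysate luciferase normalized to β-galactosidase; mean of three independent experiments, fold-change vs negative control.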

NCI-H460 = test: Upregulation of HSF1 protein level in human NCI-H460 cells at 10 to 30 uM after 12 hrs by Western blot analysis; assay type: functional, cell-based
Outline: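 NCI-H460 cells treated 12 h at 10 or 30 μM; HSF1, HSP27 and HSP70 detected by Western blot.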

[2] = molecular target: T2, Heat shock factor protein 1 (Mus musculus) (UniProt P38532); test: Activation of HSF1 in MEF assessed as protection against paclitaxel-induced PARP cleavage at 3 uM pretreated for 1 hr followed by paclitaxel addition measured after 24 hrs by immunoblotting analysis; assay type: cell-based
T2 sequence (whole entry): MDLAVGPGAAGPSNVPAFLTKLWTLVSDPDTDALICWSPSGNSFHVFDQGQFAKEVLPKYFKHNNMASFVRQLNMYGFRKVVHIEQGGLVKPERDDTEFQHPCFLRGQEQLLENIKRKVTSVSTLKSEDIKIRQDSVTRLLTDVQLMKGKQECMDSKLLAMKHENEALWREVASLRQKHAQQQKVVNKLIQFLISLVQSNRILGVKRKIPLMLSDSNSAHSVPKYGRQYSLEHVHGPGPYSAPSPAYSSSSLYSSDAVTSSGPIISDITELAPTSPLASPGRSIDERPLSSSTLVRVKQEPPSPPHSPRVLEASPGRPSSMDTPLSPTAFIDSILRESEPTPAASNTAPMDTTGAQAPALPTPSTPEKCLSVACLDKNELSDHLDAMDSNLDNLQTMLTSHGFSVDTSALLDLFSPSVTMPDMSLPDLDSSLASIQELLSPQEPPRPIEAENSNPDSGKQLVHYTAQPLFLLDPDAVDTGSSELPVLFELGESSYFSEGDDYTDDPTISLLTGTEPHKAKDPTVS
Outline: (§1)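 HSF1+/+ or HSF1−/− MEFs in DMEM with heat-inactivated 10% FBS, nonessential amino acids, glutamine, HEPES, 37 °C, 5% CO2. 1 h pretreatment at 3 μM, then 0.5 μM paclitaxel or 20 μM cisplatin for 24 h, or 10 Gy 137Cs γ-rays (3.81 Gy/min) for 48 h. Cleaved PARP and caspase-3 immunoblotted; bands normalized to loading control, fold-change vs negative control, ≥3 independent experiments.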

[3] = molecular target: T2, Heat shock factor protein 1 (Mus musculus); test: Activation of HSF1 in MEF assessed as protection against cisplatin-induced caspase3 cleavage at 3 uM pretreated for 1 hr followed by cisplatin addition measured after 24 hrs by immunoblotting analysis; assay type: cell-based; outline: as §1
[4] = molecular target: T2, Heat shock factor protein 1 (Mus musculus); test: Activation of HSF1 in MEF assessed as protection against IR-induced PARP cleavage at 3 uM pretreated for 1 hr followed by 10 Gy irradiation measured after 48 hrs by immunoblotting analysis; assay type: cell-based; outline: as §1
Mus musculus [5] = test: Toxicity in ICR mouse at 10 mg/kg, ip measured within 30 days; assay type: organism-based; settings: in vivo, 720 h
Outline: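 Normal ICR mice given 10 mg/kg ip (DMSO stock diluted in modified PBS); observed for signs of toxicity over 30 days.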

Mus musculus [6] = test: Protection against IR-induced irritability in ICR mouse at 5 to 10 mg/kg, ip administered once before and three times after 7 Gy irradiation measured daily for 30 days; assay type: functional, organism-based
Outline: (§2)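 Female ICR mice (5–6 weeks, 25–30 g) given 7 Gy whole-body IR; dosed ip at 5 or 10 mg/kg once before and three times after IR, DMSO stock diluted in modified PBS. Survival days and radiation sickness signs checked twice daily; 10 mice per group.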

Mus musculus [7] = test: Protection against IR-induced lethargy in ICR mouse at 5 to 10 mg/kg, ip administered once before and three times after 7 Gy irradiation measured daily for 30 days; assay type: functional, organism-based; outline: as §2
Mus musculus [8] = test: Protection against IR-induced reduction in circulating neutrophils in ICR mouse at 10 mg/kg, ip administered once before and three times after 4.5 Gy irradiation measured after 9 days; assay type: functional, organism-based
Outline: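 Female ICR mice (5–6 weeks) given 4.5 Gy whole-body IR, dosed ip at 10 mg/kg once before and three times after IR; 5 per group, sacrificed day 9. BM cellularity from H&E (hematopoietic cells per 200×200 μm area); peripheral WBC, lymphocytes, neutrophils; Ki67 IHC counted in five fields per femur; relative spleen weight vs control. Means ± SD, Student's t test.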

[9] = molecular target: T1, Heat shock factor protein 1 (Homo sapiens); test: Activation of HSF1 in human L132 cells assessed as increase in HSP70 protein levels at 1 to 3 uM after 12 hrs by immunoblotting analysis; assay type: cell-based
Outline: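 L132 cells treated at 3 μM for 12 h, or at various doses for 12 h, or at 3 μM over a time course. Lysates resolved by SDS-PAGE, blotted to nitrocellulose, milk-blocked, primary antibodies 18 h at 4 °C, ECL detection. HSP27, HSP70 and Ser326-phospho-HSF1 bands normalized to loading control; ≥3 independent experiments; celastrol 1 μM positive control.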

L132 [10] = test: Cytoprotective activity against paclitaxel-induced cell death in human L-132 cells at 3 uM pretreated for 1 hr followed by paclitaxel addition measured after 24 hrs by FACS analysis; assay type: functional, cell-based
Outline: (§3)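 L132 cells in RPMI with 10% FBS. 1 h pretreatment at 3 μM, then 0.5 μM paclitaxel or 20 μM cisplatin for 24 h, or 10 Gy γ-rays for 48 h. Cells trypsinized, washed, stained with propidium iodide and analysed by flow cytometry. Means ± SD of ≥3 independent experiments, fold-change vs negative control.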

L132 [11] = test: Cytoprotective activity against IR-induced cell death in human L-132 cells at 3 uM pretreated for 1 hr followed by 10 Gy irradiation measured after 48 hrs by FACS analysis; assay type: functional, cell-based; outline: as §3

Structure (SMILES) | Activity [1] | Activity (NCI-H460) | Activity [2] | Activity [3] | Activity [4] | Activity (Mus musculus [5]) | Activity (Mus musculus [6]) | Activity (Mus musculus [7]) | Activity (Mus musculus [8]) | Activity [9] | Activity (L132 [10]) | Activity (L132 [11])
COc1cc(/C=C/CO)ccc1O [CONIFERYL ALCOHOL] | Active | Active | Active | Active | Active | Non-Toxic | Active | Active | Active | Active | Active | Active
COc1cc(/C=C/C=O)ccc1O [CONIFERYL ALDEHYDE] | Active | Active | Active | Active | Active | Non-Toxic | Active | Active | Active | Active | Active | Active
